Screens deposited in PubChem BioAssay by several laboratories.
Shown is part of a subset that was picked to be rich in hits.
CTSL1 counter = cathepsin L1 inhibition, PFM18AAP counter-screen | recombinant F. hepatica cathepsin L1, Z-Leu-Arg-MCA fluorescence | inhibition, % at 5.96 µM | 300,000 compounds, 0.49% hits;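 active means inhibition above the mean of all tested compounds plus 3 SD, set per screening campaign, cut at about 17% in these data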;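 further: 0% = plate median of test compound wells and 100% = 1 µM Z-Phe-Ala-diazomethylketone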
UPR XBP1 act = adaptive UPR (XBP1) activation; CHO-XBP1 luciferase reporter, IRE1-XBP1 UPR activation, luminescence; percent of tunicamycin response, DMSO as zero; 330,000 compounds, 0.33% hits; AID 463104; activation, % at 20 µM;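 active means versus positive control, 20 µM dose yields 30% or more activation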;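 further: 100% = tunicamycin at 10 µg/mL and 0% = DMSO only wells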
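Signal: luciferase luminescence; Assay system: CHO-XBP1 luciferase reporter cells; Amount: one thousand reporter cells per well; Dosing: 20 µM single concentration, DMSO 1%; Benchmarks: high control tunicamycin 10 µg/mL final, low control DMSO vehicle only; Schedule: 6 h compound exposure at 37 °C, 5% CO2; Evaluation: percent activation relative to tunicamycin reference.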
CHOP UPR activ = activators of apoptotic arm of unfolded protein response (CHOP); CHO-CHOP luciferase reporter, UPR activation, luminescence; percent of tunicamycin response over DMSO baseline; activation, % at 10 µM; 330,000 compounds, 0.34% hits;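 active means at 10 µM dose, activation of 40% or more, normalized to positive control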;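 further: 100% = tunicamycin at 10 µg/mL and 0% = DMSO alone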
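Assay system: CHO cells with stable CHOP pathway luciferase reporter; Buffer or medium: F12 plus 10% serum; Times: 16-18 h cell attachment, then 6 h compound exposure, 37 °C; Signal: luciferase luminescence; Read-out basis: percent activation relative to tunicamycin control; Control set: tunicamycin high control, DMSO low control.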
CHOP inhibitor = blocks CHOP induction under ER stress | inhibition, % at 10 µM | 220,000 compounds, 3.8% hits | CHO-K1 CHOP-promoter luciferase, tunicamycin-induced, 15-18 h;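 active means compounds that reduced the stress-induced luciferase reporter signal by more than about 70% of percent inhibition, limit read from the data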;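 further: 0% = tunicamycin plus vehicle and 100% = wells without tunicamycin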
UCH37 inh = human UCH37 deubiquitinating enzyme inhibition. 330,000 compounds, 0.33% hits. purified proteasome/UCH37, Ub-AMC cleavage fluorescence. inhibition, % (test concentration not listed). AID 588478. Q9Y5K5;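 active means mean inhibition over replicate wells above about 20%, limit read from the data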;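 further: 0% = compound-free wells with enzyme and 100% = wells lacking proteasome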
Target sequence (Q9Y5K5 whole entry, looked up): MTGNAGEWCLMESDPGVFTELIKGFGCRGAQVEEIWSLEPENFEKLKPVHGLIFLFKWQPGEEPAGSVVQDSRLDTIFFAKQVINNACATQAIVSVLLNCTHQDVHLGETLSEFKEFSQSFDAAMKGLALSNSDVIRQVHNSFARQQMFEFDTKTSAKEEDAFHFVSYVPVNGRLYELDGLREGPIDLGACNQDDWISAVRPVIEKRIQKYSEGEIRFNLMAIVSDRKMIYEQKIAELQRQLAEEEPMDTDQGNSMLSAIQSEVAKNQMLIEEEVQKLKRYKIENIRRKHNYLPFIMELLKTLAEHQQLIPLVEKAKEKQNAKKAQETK
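Reagent: Ub-AMC substrate; assay system: Proteasome-associated human UCH37 deubiquitinase; controls: no-proteasome and no-compound wells; read-out: % inhibition of Ub-AMC cleavage fluorescence; timing: 30 min preincubation with enzyme, 25 min cleavage at room temperature; signal: AMC fluorescence from Ub-AMC cleavage, excitation 355 nm, emission 460 nm; buffer or medium: Tris-HCl pH 7.4 plus ovalbumin, ATP-MgCl2, DTT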
Active calls of the source: *; . = not tested or not shown.

SMILES	CTSL1 counter	UPR XBP1 act	CHOP UPR activ	CHOP inhibitor	UCH37 inh
COCCNC(=O)C(=O)NN=C(C)CC(=O)Nc1ccc(Cl)cc1Cl	.	.	.	.	-2.8
COc1ccc(CNc2ccc3cn[nH]c3c2)c(OC)c1OC	1.1	-1.1	-1.2	18.4	21.7*
COc1ccccc1-c1cc(C(F)(F)F)nc(N2CCOCC2)n1	3.8	-2.5	-0.3	72.4*	-16.2
C(=N\Nc1nc(-c2ccccn2)nc2ccccc12)/c1ccccc1	-1.5	12.8	527.4*	87.9*	.
O=c1oc2ccccc2cc1-c1nc2c(s1)CCc1ccccc1-2	-0.5	-0.7	-0.4	3.4	-60.7
CCCc1cc2c(cc1NC(=O)c1ccc(Br)cc1)OCO2	1.4	7.8	0.6	82.5*	0.5
O=C(CNS(=O)(=O)c1ccc(F)cc1)Nc1ccc(C(F)(F)F)cc1	-0.6	-3.1	1.0	63.7	1.8
CC(C)OP(=O)(OC(C)C)C(C=O)=NNc1ccc([N+](=O)[O-])cc1	.	.	.	.	15.3
Cc1nn(C)cc1C=NNC(=S)Nc1ccc(Cl)cc1Cl	.	.	.	.	1.8
CCCCOC(=O)C1=C(C)Nc2nnnn2C1c1ccccc1Cl (stereo not drawn)	1.0	-0.7	1.4	83.5*	4.7
Cc1ccc(S(=O)(=O)c2c(C)nn(C(C)(C)C)c2OC(=O)c2ccc(Br)o2)cc1	-0.8	3.0	8.7	72.2*	-1.0
NC(N)=NN=Cc1ccc(OCc2ccccc2)c(OCc2ccccc2)c1	.	.	.	.	2.0
CN(C(=O)/C(N=Nc1cccc(C(F)(F)F)c1)=C(\O)C(F)(F)F)c1ccccc1	6.5	2.2	-1.4	73.0*	3.2
CCC(C(=O)O/N=C(\N)c1ccccc1)c1ccccc1 (stereo not drawn)	-2.6	-2.1	0.6	10.1	2.4
O=C(Nc1ccccc1)C1=C(O)CC(c2ccoc2)CC1=Nc1ccccc1 (stereo not drawn)	22.4*	-2.0	0.0	36.2	-1.6
c1ccc(-c2noc(CN3CCN(C(c4ccccc4)c4ccccc4)CC3)n2)cc1	2.0	-5.5	0.5	40.3	2.9
Cn1c(SCc2cccc([N+](=O)[O-])c2)nc2c(c1=O)SCC2	3.5	-2.1	-1.1	75.2*	5.0
O=[N+]([O-])c1ccc(N/N=C\c2ccccc2OCc2ccccc2)cc1	3.4	-0.1	2.3	75.8*	.
O=C(Nc1ccc(C(F)(F)F)cc1)c1cnc(N2CCN(c3ccccn3)CC2)c2ccccc12	1.4	-0.2	3.9	81.2*	-153.0
Cc1cc(C(=O)CSc2nc3ccccc3[nH]2)c(C)n1CC1CCCO1 (stereo not drawn)	2.1	-3.9	-3.0	73.8*	1.1
CCOC(=O)c1sc(NC(=O)c2ccncc2)c(C#N)c1C	19.5*	0.0	-1.6	19.0	9.1
CC(=NN1CCN(C2c3ccccc3-c3ccccc32)CC1)c1cccnc1	.	.	.	.	5.5
O=C(Nc1ccc(C(F)(F)F)cc1Cl)c1ccc(Cn2cc(Br)cn2)o1	0.0	-2.5	-2.1	73.0*	3.1
C=CCS/C(N)=N\N=C\c1c(O)ccc2ccccc12	22.1*	0.2	6.5	-23.9	.
CC(C)(C)c1ccc2c(c1)OC(C(=O)NN=Cc1ccccn1)CO2 (stereo not drawn)	.	.	.	.	3.3
SMILES	CTSL1 counter	UPR XBP1 act	CHOP UPR activ	CHOP inhibitor	UCH37 inh
COc1ccc(C2SCC(=O)N2CC23CC4CC(CC(C4)C2)C3)cc1 (stereo not drawn)	-0.8	-0.1	0.3	86.2*	3.7
O=C(COC(=O)C1CC(O)CN1S(=O)(=O)c1ccccc1[N+](=O)[O-])Nc1ccc2ccccc2c1 (stereo not drawn)	.	.	.	.	1.4
O=[N+]([O-])c1ccc(C=Nn2c(COc3ccccc3)n[nH]c2=S)cc1	.	.	.	.	6.1
C/C(C=NNc1ncc(C)c(=O)[nH]1)=C\c1ccccc1	.	.	.	.	4.9
COc1ccc(NC(=O)CSc2ccccn2)cc1OC	-0.8	-2.4	-1.5	1.6	1.6
Clc1cccc(C=NNc2nc(Cl)nc3ccccc23)c1	.	.	.	.	1.5
N#CC1(NC(=O)COC(=O)c2cc([N+](=O)[O-])ccc2N2CCCC2)CCCCC1	17.5*	-2.5	0.8	.	6.4
O=C(NN=C/C=C/c1ccco1)c1ccncc1	.	.	.	.	17.2
COc1cc(C=Nn2c(C)n[nH]c2=S)ccc1OCc1ccccc1	.	.	.	.	2.5
COc1cc(C=NNC(=O)CSCc2ccc([N+](=O)[O-])cc2)cc(OC)c1OC	.	.	.	.	5.0
Cc1cc(NN=Cc2ccc(O)cc2O)nc(-c2ccccc2O)n1	.	.	.	.	-13.0
CC(=NNC(=O)c1c(Br)cnn1C)c1ccc(NC(=O)c2ccc(F)cc2)cc1	.	.	.	.	3.1
Cc1cccc(CSc2ncnc3ccccc23)c1	2.0	-1.0	2.5	73.3*	2.5
CCc1nnc(NC(=O)CSc2nnc(-c3ccccc3O)o2)s1	0.4	-0.1	-0.1	-3.8	.
CCOC(=O)c1ccc2ncc(C(=O)OCC)c(NCCN(C)C)c2c1	66.0*	-0.5	-2.7	.	-7.5
COc1cccc(OC)c1C(=O)NC(C)C12CC3CC(CC(C3)C1)C2 (stereo not drawn)	-1.1	-1.7	-0.8	16.4	0.9
Fc1ccccc1CNc1cc(Cl)cc(Cl)c1	4.8	-0.2	1.4	90.5*	2.5
CC(C)NC(=O)C1(O)c2ccccc2NC(=O)N1c1ccc(Cl)c(Cl)c1 (stereo not drawn)	-2.1	-1.2	-1.1	81.3*	1.1
CCSc1nnc(NC(=O)NC(C)(C(F)(F)F)C(F)(F)F)s1	-1.1	-0.9	1.0	9.5	-1.7
Cc1cc(C(C)(C)C)oc1C(=O)N(CC(=O)NC1CCCC1)c1cccc(C(F)(F)F)c1	1.6	0.0	-1.3	82.5*	2.8
CCON=C(C)c1c(O)c2ccccc2n(C)c1=O	.	.	.	.	3.0
CCOC(=O)c1sc(NC(=O)CN2C(=O)NC3(CCCCCCC3)C2=O)c(C(=O)OCC)c1C	1.6	-0.7	0.9	13.7	-1.2
CCOc1cc(C=Nn2cnnc2)ccc1OS(=O)(=O)c1ccccc1	.	.	.	.	2.9
O=C(Nc1ccon1)c1ccc(OC2CCCC2)cc1	5.7	-0.1	7.3	77.9*	3.4
Cc1sc(NC(=O)CCl)c(C(=O)c2ccccc2)c1C	53.1*	-6.9	-6.4	107.8*	3.4
CNC(=S)NN=Cc1ccco1	.	.	.	.	4.4
